# Experiments:
# Type in all cases: functional
# Plasmodium falciparum = experiment: Antimalarial activity against Plasmodium falciparum NF54 infected in human serum at 20 ug/ml after 48 hrs by fluorometric method
# Summary of the method: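 Asynchronous P. falciparum NF54 at 1.5–2% parasitemia, 5% hematocrit in RPMI with 10% human serum, exposed 48 h at 37 °C under 90% N2/5% CO2/5% O2 at the stated concentration; parasite DNA stained with ethidium bromide after proteinase K lysis; viability % = (Flu treated − medium)/(Flu untreated − medium) ×100; triplicate.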
# MDA-MB-468 = experiment: Cytotoxicity against human MDA-MB-468 cells after 48 hrs by SRB assay; conditions: MDA-MB-468, 48 h
# Summary of the method: (§1)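 NCI 60-cell-line screen. Cells preincubated 24 h at 37 °C, 5% CO2; time-zero plates TCA-fixed. Compounds dissolved in DMSO and tested at five concentrations (100, 10, 1.0, 0.1, 0.01 µM) for 48 h continuous exposure. Adherent cells fixed with cold TCA (10% final), then SRB stained; absorbance at 515 nm. GI50, TGI and LC50 calculated from growth relative to time-zero and untreated controls.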
# BT-549 = experiment: Cytotoxicity against human BT549 cells after 48 hrs by SRB assay; conditions: BT-549, 48 h; summary of the method: as §1
# Hs-578T = experiment: Cytotoxicity against human Hs578T cells after 48 hrs by SRB assay; summary of the method: as §1
# MCF7 = experiment: Cytotoxicity against human MCF7 cells after 48 hrs by SRB assay; conditions: MCF7, 48 h; summary of the method: as §1
# CAKI-1 = experiment: Cytotoxicity against human Caki1 cells after 48 hrs by SRB assay; conditions: CAKI-1, 48 h; summary of the method: as §1
# RXF 393 = experiment: Cytotoxicity against human RXF393 cells after 48 hrs by SRB assay; conditions: RXF 393, 48 h; summary of the method: as §1
# ACHN = experiment: Cytotoxicity against human ACHN cells after 48 hrs by SRB assay; summary of the method: as §1
# SK-OV-3 = experiment: Cytotoxicity against human SKOV3 cells after 48 hrs by SRB assay; conditions: SK-OV-3, 48 h; summary of the method: as §1
# NCI/ADR-RES = experiment: Cytotoxicity against human NCI/ADR-RES cells after 48 hrs by SRB assay; summary of the method: as §1
# OVCAR-8 = experiment: Cytotoxicity against human OVCAR8 cells after 48 hrs by SRB assay; conditions: OVCAR-8, 48 h; summary of the method: as §1
# OVCAR-5 = experiment: Cytotoxicity against human OVCAR5 cells after 48 hrs by SRB assay; conditions: OVCAR-5, 48 h; summary of the method: as §1
# IGROV-1 = experiment: Cytotoxicity against human IGROV1 cells after 48 hrs by SRB assay; conditions: IGROV-1, 48 h; summary of the method: as §1
# U-251 = experiment: Cytotoxicity against human U251 cells after 48 hrs by SRB assay; conditions: U-251, 48 h
# Summary of the method: (§2)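 NCI 60-cell screen. Cells grew 24 h (37 °C, 5% CO2) before compound was added. Compounds were in DMSO and diluted in medium with gentamicin, then tested at five levels (100, 10, 1.0, 0.1, 0.01 µM) with 48 h continuous exposure. Adherent cells were fixed with TCA (10% final) and stained with 0.4% SRB, absorbance read at 515 nm. A time-zero plate was included. LC50 is the concentration giving 50% loss of protein relative to time zero.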
# SF-539 = experiment: Cytotoxicity against human SF539 cells after 48 hrs by SRB assay; conditions: SF-539, 48 h; summary of the method: as §1
# SW-620 = experiment: Cytotoxicity against human SW620 cells after 48 hrs by SRB assay; conditions: SW-620, 48 h; summary of the method: as §2
# SF-268 = experiment: Cytotoxicity against human SF268 cells after 48 hrs by SRB assay; conditions: SF-268, 48 h; summary of the method: as §1
# HCT-15 = experiment: Cytotoxicity against human HCT15 cells after 48 hrs by SRB assay; conditions: HCT-15, 48 h; summary of the method: as §1
# HT-29 = experiment: Cytotoxicity against human HT-29 cells after 48 hrs by SRB assay; conditions: HT-29, 48 h; summary of the method: as §1
# NCI-H460 = experiment: Cytotoxicity against human NCI-H460 cells after 48 hrs by SRB assay; conditions: NCI-H460, 48 h; summary of the method: as §1
# [1] = Cytotoxicity against human EKVX cells after 48 hrs by SRB assay; summary of the method: as §1
# SR = experiment: Cytotoxicity against human SR cells after 48 hrs by SRB assay; summary of the method: as §2
# K562 = experiment: Cytotoxicity against human K562 cells after 48 hrs by SRB assay; conditions: K562, 48 h; summary of the method: as §1
# HL-60(TB) = experiment: Cytotoxicity against human HL-60(TB) cells after 48 hrs by SRB assay; conditions: HL-60, 48 h; summary of the method: as §1
# [2] = read-out: LC50 (the source's name)
smiles,measurement,setting,value
COc1ccc(C2CC(c3cccc(Nc4ccnc5cc(Cl)ccc45)c3)=NN2C=O)cc1 (configuration not stated),inhibition at 20 µg/mL,Plasmodium falciparum,4.1%
same,GI50,MDA-MB-468,210 nM
same,LC50,MDA-MB-468,> 100000 nM
same,GI50,BT-549,450 nM
same,LC50 (50% net cell kill vs time zero),BT-549,55600 nM
same,GI50,Hs-578T,360 nM
same,LC50 (50% net cell kill),Hs-578T,> 100000 nM
same,GI50,MCF7,370 nM
same,CC50,MCF7; [2],> 100000 nM
same,GI50,CAKI-1,330 nM
same,LC50,CAKI-1,100000 nM
same,GI50,RXF 393,850 nM
same,LC50 (concentration killing 50% of cells),RXF 393,> 100000 nM
same,GI50,ACHN,870 nM
same,CC50,ACHN; [2],> 100000 nM
same,GI50,SK-OV-3,700 nM
same,LC50 (concentration killing 50% of cells),SK-OV-3,> 100000 nM
same,GI50,NCI/ADR-RES,350 nM
same,CC50,NCI/ADR-RES; [2],> 100000 nM
same,GI50,OVCAR-8,950 nM
same,LC50 (50% net cell kill),OVCAR-8,> 100000 nM
same,GI50,OVCAR-5,3510 nM
same,LC50,OVCAR-5,> 100000 nM
same,GI50,IGROV-1,1440 nM
same,LC50 (concentration killing 50% of cells relative to time zero),IGROV-1,> 100000 nM
same,GI50,U-251,450 nM
same,CC50,U-251; [2],41800 nM
same,GI50,SF-539,610 nM
same,CC50,SF-539; [2],66200 nM
same,GI50,SW-620,360 nM
same,LC50,SW-620,> 100000 nM
same,GI50,SF-268,2560 nM
same,LC50,SF-268,> 100000 nM
same,GI50,HCT-15,440 nM
same,LC50 (concentration killing 50% of cells relative to time zero),HCT-15,> 100000 nM
same,GI50,HT-29,340 nM
same,LC50,HT-29,> 100000 nM
same,GI50,NCI-H460,400 nM
same,LC50,NCI-H460,> 100000 nM
same,GI50,[1],640 nM
same,LC50,[1],> 100000 nM
same,GI50,SR,240 nM
same,LC50,SR,> 100000 nM
same,GI50,K562,290 nM
same,LC50 (concentration killing 50% of cells),K562,> 100000 nM
same,GI50,HL-60(TB),250 nM
same,CC50,HL-60(TB); [2],5280 nM
